Data reported in ChEMBL document CHEMBL1275556, “High prevalence of plasmid-mediated quinolone resistance genes qnr and aac(6')-Ib-cr in clinical isolates of Enterobacteriaceae from nine teaching hospitals in China” (2008).
In brackets after ≈: the same amount, converted by molar mass.

Columns and labels:
Enterobacter cloacae [1] = assay: Antimicrobial activity against aac(6')-Ib-cr-negative Enterobacter cloacae WH42 harboring wild-type GyrA, ParC, GyrB and qnrA genes by agar dilution method; assay type: functional
Klebsiella pneumoniae [2] = assay: Antimicrobial activity against aac(6')-Ib-cr-positive Klebsiella pneumoniae SY26 harboring GyrA S83I, ParC S80I mutant, wild-type GyrB and qnrB genes by agar dilution method; assay type: functional
How it was run: (§1)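 MICs were determined on clinical isolates by CLSI agar dilution (M7-A7) and interpreted against CLSI M100-S17 breakpoints.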

Klebsiella pneumoniae [3] = assay: Antimicrobial activity against aac(6')-Ib-cr-positive Klebsiella pneumoniae JN132T harboring qnrB gene by agar dilution method; assay type: functional
How it was run: (§2)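 Transconjugants were made by conjugating a qnr/aac(6')-Ib-cr donor with azide-resistant E. coli J53. Selection used Trypticase soy agar with sodium azide 150 µg/ml and sulfamethoxazole 180 µg/ml. […] MICs were read by CLSI agar dilution (M7-A7) and interpreted per M100-S17.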

Citrobacter freundii [4] = assay: Antimicrobial activity against aac(6')-Ib-cr-positive Citrobacter freundii JN1T by agar dilution method; assay type: functional
How it was run: (§3)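 MICs were determined by the CLSI agar dilution method (M7-A7) and interpreted against CLSI M100-S17 breakpoints.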

Enterobacter cloacae [5] = assay: Antimicrobial activity against aac(6')-Ib-cr-negative Enterobacter cloacae WH42T harboring qnrA gene by agar dilution method; assay type: functional
Klebsiella pneumoniae [6] = assay: Antimicrobial activity against aac(6')-Ib-cr-positive Klebsiella pneumoniae SY26T harboring wild-type GyrA, ParC, GyrB and qnrB genes by agar dilution method; assay type: functional
How it was run: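 Transconjugants were made by conjugating a qnr/aac(6')-Ib-cr donor with azide-resistant E. coli J53. MICs were read by CLSI agar dilution (M7-A7) and interpreted per M100-S17.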

Enterobacter cloacae [7] = assay: Antimicrobial activity against aac(6')-Ib-cr-negative Enterobacter cloacae GZ47T harboring qnrB gene by agar dilution method; assay type: functional
Escherichia coli [8] = assay: Antimicrobial activity against aac(6')-Ib-cr-positive Escherichia coli FJ3 harboring GyrA S83L, ParC S80R mutant, wild-type GyrB and qnrB genes by agar dilution method; assay type: functional; how it was run: as §3
Enterobacter cloacae [9] = assay: Antimicrobial activity against aac(6')-Ib-cr-positive Enterobacter cloacae FJ63T harboring qnrS gene by agar dilution method; assay type: functional
Citrobacter freundii [10] = assay: Antimicrobial activity against aac(6')-Ib-cr-positive Citrobacter freundii PU55 harboring GyrA T83I, ParC S80I mutant, wild-type GyrB, qnrA genes by agar dilution method; assay type: functional; how it was run: as §3
Citrobacter freundii [11] = assay: Antimicrobial activity against aac(6')-Ib-cr-positive Citrobacter freundii JN1 harboring GyrA T83I, ParC S80I mutant, wild-type GyrB and qnrA genes by agar dilution method; assay type: functional; how it was run: as §3
Citrobacter freundii [12] = assay: Antimicrobial activity against aac(6')-Ib-cr-negative Citrobacter freundii JN64T harboring qnrA gene by agar dilution method; assay type: functional; how it was run: as §3
Enterobacter cloacae [13] = assay: Antimicrobial activity against aac(6')-Ib-cr-positive Enterobacter cloacae FJ63 harboring GyrA S83I, GyrA D87A, ParC S80I mutant, wild-type GyrB and qnrS genes by agar dilution method; assay type: functional
Klebsiella pneumoniae [14] = assay: Antimicrobial activity against aac(6')-Ib-cr-positive Klebsiella pneumoniae WH99 harboring wild-type GyrA, ParC, GyrB and qnrB genes by agar dilution method; assay type: functional; how it was run: as §1
Enterobacter cloacae [15] = assay: Antimicrobial activity against aac(6')-Ib-cr-negative Enterobacter cloacae FJ61T harboring qnrS gene by agar dilution method; assay type: functional
Klebsiella pneumoniae [16] = assay: Antimicrobial activity against aac(6')-Ib-cr-positive Klebsiella pneumoniae GZ40 harboring GyrA S83I, ParC S80I mutant, wild-type GyrB and qnrB genes by agar dilution method; assay type: functional; how it was run: as §3
Citrobacter freundii [17] = assay: Antimicrobial activity against aac(6')-Ib-cr-positive Citrobacter freundii TJ15T harboring wild-type GyrA, ParC, GyrB genes by agar dilution method; assay type: functional; how it was run: as §3
Klebsiella pneumoniae [18] = assay: Antimicrobial activity against aac(6')-Ib-cr-positive Klebsiella pneumoniae JN132 harboring GyrA S83I, ParC S80I mutant, wild-type GyrB and qnrB genes by agar dilution method; assay type: functional; how it was run: as §1
Klebsiella pneumoniae [19] = assay: Antimicrobial activity against aac(6')-Ib-cr-positive Klebsiella pneumoniae GZ40T harboring qnrB gene by agar dilution method
Escherichia coli [20] = assay: Antimicrobial activity against aac(6')-Ib-cr-negative Escherichia coli PU12 harboring GyrA S83L mutant, wild-type GyrB, ParC and qnrS genes by agar dilution method; assay type: functional; how it was run: as §3
Enterobacter cloacae [21] = assay: Antimicrobial activity against aac(6')-Ib-cr-negative Enterobacter cloacae SH39T harboring qnrA gene by agar dilution method; assay type: functional
Enterobacter cloacae [22] = assay: Antimicrobial activity against aac(6')-Ib-cr-negative Enterobacter cloacae FJ67T harboring qnrS gene by agar dilution method; assay type: functional
Citrobacter freundii [23] = assay: Antimicrobial activity against aac(6')-Ib-cr-positive Citrobacter freundii JS33T harboring qnrA gene by agar dilution method; assay type: functional; how it was run: as §3
Enterobacter cloacae [24] = assay: Antimicrobial activity against aac(6')-Ib-cr-negative Enterobacter cloacae SH39 harboring GyrA S83I, ParC S80I mutant, wild-type GyrB and qnrA genes by agar dilution method; assay type: functional
Citrobacter freundii [25] = assay: Antimicrobial activity against aac(6')-Ib-cr-positive Citrobacter freundii PU55T harboring wild-type GyrA, ParC, GyrB and qnrA genes by agar dilution method
Enterobacter cloacae [26] = assay: Antimicrobial activity against aac(6')-Ib-cr-negative Enterobacter cloacae GZ51T harboring qnrA gene by agar dilution method; assay type: functional
Enterobacter cloacae [27] = assay: Antimicrobial activity against aac(6')-Ib-cr-negative Enterobacter cloacae FJ67 harboring […] and qnrS genes by agar dilution method; assay type: functional
Citrobacter freundii [28] = assay: Antimicrobial activity against aac(6')-Ib-cr-negative Citrobacter freundii JN64 harboring GyrA T83I, wild-type ParC, GyrB and qnrA genes by agar dilution method; assay type: functional; how it was run: as §3
Klebsiella pneumoniae [29] = assay: Antimicrobial activity against aac(6')-Ib-cr-positive Klebsiella pneumoniae JN41 harboring GyrA S83I, ParC S80I mutant, wild-type GyrB and qnrB genes by agar dilution method; assay type: functional; how it was run: as §1
Citrobacter freundii [30] = assay: Antimicrobial activity against aac(6')-Ib-cr-positive Citrobacter freundii JS33 harboring GyrA T83I mutant, wild-type ParC, GyrB, qnrA and qnrB genes by agar dilution method; assay type: functional; how it was run: as §3
Klebsiella pneumoniae [31] = assay: Antimicrobial activity against aac(6')-Ib-cr-negative Klebsiella pneumoniae SY22 harboring GyrA S83I, ParC S80I mutant, wild-type GyrB and qnrS genes by agar dilution method; assay type: functional; how it was run: as §3
Klebsiella pneumoniae [32] = assay: Antimicrobial activity against aac(6')-Ib-cr-positive Klebsiella pneumoniae JN41T harboring qnrB gene by agar dilution method; assay type: functional; how it was run: as §2
Enterobacter cloacae [33] = assay: Antimicrobial activity against aac(6')-Ib-cr-negative Enterobacter cloacae FJ61 harboring GyrA S83I, GyrA D87A, ParC S80I mutant, wild-type GyrB and qnrS genes by agar dilution method; assay type: functional
Enterobacter cloacae [34] = assay: Antimicrobial activity against aac(6')-Ib-cr-negative Enterobacter cloacae GZ51 harboring qnrA gene by agar dilution method; assay type: functional
Escherichia coli [35] = assay: Antimicrobial activity against aac(6')-Ib-cr-positive Escherichia coli FJ3T harboring wild-type GyrA, ParC, GyrB and qnrB genes by agar dilution method
Klebsiella pneumoniae [36] = assay: Antimicrobial activity against aac(6')-Ib-cr-negative Klebsiella pneumoniae SY22T harboring qnrS gene by agar dilution method; assay type: functional; how it was run: as §3
Klebsiella pneumoniae [37] = assay: Antimicrobial activity against aac(6')-Ib-cr-positive Klebsiella pneumoniae WH99T harboring qnrB gene by agar dilution method; assay type: functional; how it was run: as §2
Escherichia coli [38] = assay: Antimicrobial activity against Escherichia coli J53 harboring wild-type GyrA, ParC, GyrB genes by agar dilution method
Citrobacter freundii [39] = assay: Antimicrobial activity against aac(6')-Ib-cr-positive Citrobacter freundii TJ15 harboring GyrA T83I, ParC S80I mutant, wild-type GyrB, qnrB genes by agar dilution method; assay type: functional; how it was run: as §3
Enterobacter cloacae [40] = assay: Antimicrobial activity against aac(6')-Ib-cr-negative Enterobacter cloacae GZ47 harboring qnrB and qnrS genes by agar dilution method; assay type: functional
Escherichia coli [41] = assay: Antimicrobial activity against aac(6')-Ib-cr-negative Escherichia coli PU12T harboring wild-type GyrA, GyrB, ParC and qnrS genes by agar dilution method; assay type: functional; how it was run: as §3

NCC[C@H](O)C(=O)N[C@@H]1C[C@H](N)[C@@H](O[C@H]2O[C@H](CN)[C@@H](O)[C@H](O)[C@H]2O)[C@H](O)[C@H]1O[C@H]1O[C@H](CO)[C@@H](O)[C@H](N)[C@H]1O [AMIKACIN]
MIC (Enterobacter cloacae [1]): 16 µg/mL (≈ 27.3 µM)
MIC (Klebsiella pneumoniae [2]): 64 µg/mL (≈ 109 µM)
MIC (Klebsiella pneumoniae [3]): 64 µg/mL (≈ 109 µM)
MIC (Citrobacter freundii [4]): 2 µg/mL (≈ 3.42 µM)
MIC (Enterobacter cloacae [5]): 16 µg/mL (≈ 27.3 µM)
MIC (Klebsiella pneumoniae [6]): 32 µg/mL (≈ 54.6 µM)
MIC (Enterobacter cloacae [7]): 1 µg/mL (≈ 1.71 µM)
MIC (Escherichia coli [8]): 4 µg/mL (≈ 6.83 µM)
MIC (Enterobacter cloacae [9]): 64 µg/mL (≈ 109 µM)
MIC (Citrobacter freundii [10]): 4 µg/mL (≈ 6.83 µM)
MIC (Citrobacter freundii [11]): 4 µg/mL (≈ 6.83 µM)
MIC (Citrobacter freundii [12]): > 256 µg/mL
MIC (Enterobacter cloacae [13]): > 256 µg/mL
MIC (Klebsiella pneumoniae [14]): 2 µg/mL (≈ 3.42 µM)
MIC (Enterobacter cloacae [15]): 2 µg/mL (≈ 3.42 µM)
MIC (Klebsiella pneumoniae [16]): 8 µg/mL (≈ 13.7 µM)
MIC (Citrobacter freundii [17]): 4 µg/mL (≈ 6.83 µM)
MIC (Klebsiella pneumoniae [18]): 64 µg/mL (≈ 109 µM)
MIC (Klebsiella pneumoniae [19]): 4 µg/mL (≈ 6.83 µM)
MIC (Escherichia coli [20]): 8 µg/mL (≈ 13.7 µM)
MIC (Enterobacter cloacae [21]): 2 µg/mL (≈ 3.42 µM)
MIC (Enterobacter cloacae [22]): 16 µg/mL (≈ 27.3 µM)
MIC (Citrobacter freundii [23]): 4 µg/mL (≈ 6.83 µM)
MIC (Enterobacter cloacae [24]): 2 µg/mL (≈ 3.42 µM)
MIC (Citrobacter freundii [25]): 4 µg/mL (≈ 6.83 µM)
MIC (Enterobacter cloacae [26]): > 256 µg/mL
MIC (Enterobacter cloacae [27]): 32 µg/mL (≈ 54.6 µM)
MIC (Citrobacter freundii [28]): > 256 µg/mL
MIC (Klebsiella pneumoniae [29]): 4 µg/mL (≈ 6.83 µM)
MIC (Citrobacter freundii [30]): 4 µg/mL (≈ 6.83 µM)
MIC (Klebsiella pneumoniae [31]): 2 µg/mL (≈ 3.42 µM)
MIC (Klebsiella pneumoniae [32]): 4 µg/mL (≈ 6.83 µM)
MIC (Enterobacter cloacae [33]): 2 µg/mL (≈ 3.42 µM)
MIC (Enterobacter cloacae [34]): > 256 µg/mL
MIC (Escherichia coli [35]): 2 µg/mL (≈ 3.42 µM)
MIC (Klebsiella pneumoniae [36]): 2 µg/mL (≈ 3.42 µM)
MIC (Klebsiella pneumoniae [37]): 2 µg/mL (≈ 3.42 µM)
MIC (Escherichia coli [38]): 1 µg/mL (≈ 1.71 µM)
MIC (Citrobacter freundii [39]): 4 µg/mL (≈ 6.83 µM)
MIC (Enterobacter cloacae [40]): 1 µg/mL (≈ 1.71 µM)
MIC (Escherichia coli [41]): 4 µg/mL (≈ 6.83 µM)
